# The list is not random: actives were taken first. Their share in the collection is about 2.3%.
# RAM inhibit: inhibitors of the yeast RAM network; S. cerevisiae dse1pr::URA3 reporter, 5-FOA growth OD615, 2 d; analog-sensitive cbk1-as2 kinase mutant strain; inhibition, % at 50 µM; hit rate 1.8% among 190,000; AID 868;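 active = inhibition above a set limit, 3 SD over mean compound inhibition, cut at about 8.4% in these data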;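 also: 0% = DMSO-only wells with no growth and 100% = 10 µM 1-NA-PP1 full growth; inhibition rescues growth on 5-FOA so higher OD means more RAM inhibition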
# Arbovirus anti: arbovirus infection inhibition. arbovirus infection cell-based antiviral screen. inhibition, % at 10 µM. hit rate 0.37% among 200,000. AID 1251; in the data active = inhibition above about 30%
# ABCB1 inh: blocks JC-1 efflux by human ABCB1 transporter; inhibition, % at 6.6 µM; CCRF-Adr cells, flow cytometry; hit rate 0.067% among 190,000; P08183; in the data active = inhibition above about 40%;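 also: 0% = vehicle and 100% = reference inhibitor; higher value means more JC-1 retained so stronger ABCB1 efflux block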
# ABCG2 inh: human ABCG2 inhibition, ABCB1 as counter-screen | IgMXP3 cells, JC-1 efflux, flow cytometry | inhibition, % at 6.6 µM | hit rate 0.1% among 190,000 | Q9UNQ0;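 active = inhibition above 80%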;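 also: 0% = DMSO and 100% = nicardipine control wells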
# Target sequence (Q9UNQ0 whole entry, looked up): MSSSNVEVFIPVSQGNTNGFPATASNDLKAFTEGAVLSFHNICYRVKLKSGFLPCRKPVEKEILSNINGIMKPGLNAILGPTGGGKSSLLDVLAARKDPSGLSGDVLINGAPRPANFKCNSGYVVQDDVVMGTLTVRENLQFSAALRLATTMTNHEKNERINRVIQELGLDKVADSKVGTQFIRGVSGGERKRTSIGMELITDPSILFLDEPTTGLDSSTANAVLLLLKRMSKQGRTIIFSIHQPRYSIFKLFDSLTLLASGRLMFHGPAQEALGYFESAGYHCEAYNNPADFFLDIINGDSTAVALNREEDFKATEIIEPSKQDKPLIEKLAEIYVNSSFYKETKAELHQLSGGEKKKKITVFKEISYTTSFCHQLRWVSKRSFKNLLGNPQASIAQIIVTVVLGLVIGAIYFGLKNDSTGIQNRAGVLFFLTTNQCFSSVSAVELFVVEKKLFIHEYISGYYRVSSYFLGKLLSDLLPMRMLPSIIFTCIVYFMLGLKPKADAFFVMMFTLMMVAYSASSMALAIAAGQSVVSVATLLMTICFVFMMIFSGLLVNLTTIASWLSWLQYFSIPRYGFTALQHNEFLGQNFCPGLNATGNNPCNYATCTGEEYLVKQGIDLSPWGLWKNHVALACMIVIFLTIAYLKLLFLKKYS
#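 Measure – % inhibition of efflux relative to nicardipine and DMSO · Test system – ABCG2 IgMXP3 and barcoded ABCB1 CCRF-Adr cell mix · Control set – nicardipine as high control, DMSO as low control · Compound – one concentration, 6.6 µM final · Signal – flow cytometry of retained JC-1 fluorescence · Timing – 10 min exposure at 25 °C with rotation, no wash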
# RAM efflux-def: restores 5-FOA growth of efflux-deficient yeast | shares compounds with RAM inhibit | S. cerevisiae efflux-deficient reporter strain, 5-FOA growth OD615, 2 days | max inhibition, % | 1,200 tested, under 10 active; call rule not given here;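 also: plate controls were vehicle for no effect and reference inhibitor for full effect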
# * = called active by the depositor; · = not tested or not shown; + = active, no number.
SMILES,RAM inhibit,Arbovirus anti,ABCB1 inh,ABCG2 inh,RAM efflux-def
Cc1ccccc1CSCCNS(C)(=O)=O,1,7,1,3,·
COc1cccc(C(=O)CSc2nnc(-c3cc(OC)c(OC)c(OC)c3)o2)c1,13*,4,2,18,3
COc1ccc(C(=O)/C=C/c2ccc(N3CCCCC3)c([N+](=O)[O-])c2)c(OC)c1,17*,11,2,57,4
CCOc1cc(NC(=S)NCc2ccco2)c(OCC)cc1NC(=O)C1CC1,4,-3,0,8,·
O=C(NCCOc1ccccc1)c1ccccc1[N+](=O)[O-],-1,0,1,9,·
CCNc1nc(SCCOc2ccc(C)cc2)nc(N(C)C)n1,3,-3,1,4,·
CC(=O)Nc1ccc2nc(NC(=O)COc3ccccc3C)sc2c1,5,-2,-1,-4,·
Cc1ccc(CSCCNC(=O)c2ccc(N(C)S(=O)(=O)c3ccccc3)cc2)cc1,18*,7,1,5,4
CCOC(=O)CSc1nc(-c2ccccc2)nc2c1oc1ccccc12,8,-4,0,5,·
COc1cccc(-c2cc(C(=O)Nc3ccn(Cc4ccc(C)cc4)n3)no2)c1,17*,-2,1,8,3
C/C=C(/C)C(=O)O[C@@H]1c2c(ccc3ccc(=O)oc23)O[C@@H]1C(C)(C)OC(=O)/C(C)=C\C,18*,3,2,9,5
C=CCn1c(COc2ccccc2)nnc1SCC(=O)Nc1ccc2c(c1)OCCO2,4,-5,1,45,·
O=C(CSc1ccc2c(c1)OCCO2)Nc1cccnc1Cl,-1,5,-1,7,·
Cc1ccc(NC(=O)c2ccccc2F)cc1S(=O)(=O)N1CCCCCC1,13*,5,0,3,2
Cc1ccc(-c2nc(N)n(C(=O)c3ccco3)n2)cc1,2,1,-1,10,·
Cc1nc2sc(C(c3ccco3)N3CC(C)OC(C)C3)c(O)n2n1 (stereo not drawn),0,5,0,1,·
Cc1oc2ccc(OC(=O)c3cccs3)cc2c1C(=O)OC(C)C,14*,1,0,4,1
O=C(Nc1ccccc1-c1nnc(SCc2ccccc2Cl)o1)c1ccccc1,12*,3,1,2,3
CCN1C(=O)/C(=C/C=C2/Sc3ccccc3N2CCO)SC1=S,3,-13,-2,-10,·
CCN(CC)S(=O)(=O)c1cccc(NC(=O)CCSc2ccc(Cl)cc2)c1,14*,-28,1,9,1
O=C(CN1CCN(Cc2ccccc2)CC1)N/N=C/C=C/c1ccccc1[N+](=O)[O-],-1,0,1,13,·
COc1ccc(NC(=O)Cn2nnc(-c3ccccc3NC(=O)c3cccs3)n2)cc1,5,-10,0,2,·
COC(=O)c1ccc(C)c(NC(=O)C2COc3ccccc3O2)c1 (stereo not drawn),1,-5,0,23,·
Cc1c(Cc2ccccc2)c(=O)oc2c(C)c(OCc3nn[nH]n3)ccc12,4,4,0,0,·
CCOC(=O)c1nnn(-c2nonc2N)c1-c1ccc(OCC)cc1,0,5,-8,4,·
SMILES,RAM inhibit,Arbovirus anti,ABCB1 inh,ABCG2 inh,RAM efflux-def
CC(C)OC(=O)/C(C#N)=C/c1cn(Cc2ccccc2)c2ccccc12,16*,-1,2,18,6
COc1cc(C(c2sc3nc(C)nn3c2O)N2CCN(c3ccccc3)CC2)cc(OC)c1OC (stereo not drawn),16*,13,0,1,2
C=CCn1cccc(/C=C/C(=O)c2ccc(C(C)(C)C)cc2)c1=S,17*,-37,0,0,8
CCOC(=O)c1c(C)nc2sc(C(=O)Nc3ccc(C(C)=O)cc3)c(N)c2c1-c1ccc(OC)cc1,6,-19,2,27,·
CC(=O)c1ccc(NC(=O)c2cnsn2)cc1,2,-2,0,2,·
CCOC(=O)c1c(-c2ccc(C)o2)csc1NC(=S)NC(=O)c1cccs1,6,8,0,0,·
COc1cccc(NC(=S)NCCC(c2ccccc2)c2ccccc2)c1,12*,-44,0,3,4
CCCCn1c(SCc2nc3ccccc3s2)nc2ccccc2c1=O,13*,-19,0,1,3
O=C(O)c1cc(Sc2ccc(Br)cc2)nc2ccccc12,11*,-4,0,1,3
COc1ccc(/C=C2\SC(=O)N(CCC(=O)Nc3ccccc3)C2=O)cc1OC,13*,2,0,8,2
O=C(Nc1cc(S(=O)(=O)Nc2ccccc2Cl)ccc1O)c1sc2cc(Cl)ccc2c1Cl,3,1,1,-2,·
COC(=O)c1ccccc1NC(=O)c1cccc(COc2ccccc2Cl)c1,12*,-10,0,2,3
CCOC(=O)c1cnn(-c2nc(SC)nc3sc4c(c23)CCCC4)c1N,2,1,1,14,·
Cc1ccccc1OCC(=O)OCC(=O)c1ccc(-c2ccccc2)cc1,14*,-9,0,1,4
CCOC(=O)N1CCC(NCCNC(=O)c2ccco2)CC1,0,-1,0,0,·
Cc1ccc(S(=O)(=O)C2C(=O)N(C)C3(C)CC2c2ccccc2O3)cc1C (stereo not drawn),4,0,2,1,·
COc1ccc(-c2ccc(-c3noc(C(C)C)n3)c(OC)n2)cc1,15*,-6,·,·,4
CCN1/C(=C/c2ccc3cc(C)ccc3[n+]2CC)Sc2ccccc21,-3,-36,·,+,·
COc1ccc(NC(=O)c2sccc2SCc2cccc(C(F)(F)F)c2)cc1,16*,-2,0,0,4
CC(=O)c1sc(Nc2nc3cc4c(cc3s2)OCO4)nc1C,1,-3,-1,-6,·
CC(C)(C)c1ccc(CSc2nnc(-c3ccccc3NC(=O)c3ccccc3)o2)cc1,6,8,0,0,·
Cc1ccc(S(=O)(=O)NCc2nnc(SCC(=O)Nc3cccc(C)c3C)n2C)cc1,-1,5,0,1,·
CCOCCCNC(=S)N1CCCN(c2nc3cc(C)c(C)cc3cc2C#N)CC1,17*,1,4,28,2
COc1ccccc1C(=O)N/C(=C/c1cccc([N+](=O)[O-])c1)C(=O)Nc1cccc(C(=O)O)c1,4,1,1,11,·
Cc1ccc(C2CC(=O)c3cnn(-c4nc(C)cc(C)n4)c3C2)cc1 (stereo not drawn),0,36*,1,9,·
CCOC(=O)N1CCC(N(CCN(C)C)C(=S)Nc2cccc(SC)c2)CC1,33*,14,0,-3,1
CCOc1ccc(/C=C2/SC(=S)N(C(C(=O)O)c3ccccc3)C2=O)cc1OCC (stereo not drawn),13*,17,-1,-2,2
O=C(Nc1nc2ccccc2n1CCN1CCOCC1)c1cn(-c2ccccc2)nc1-c1ccccc1,18*,-38,3,9,3
[2H]c1c([2H])c([2H])c(-c2nc(N3CCCCCC3)sc2C(=O)c2ccccc2)c([2H])c1[2H],13*,2,1,2,3
